Assay type in all cases: biochemical, Prunus dulcis
Experiment [1] deals with sweet almond β-glucosidase. Nature of the experiment: p-nitrophenolate absorbance at […] nm. The conditions noted are these: pH 6.3, 0.01 M MES, 0.01 M NaCl, 4.6% v/v DMSO, 25°C.
The subject of experiment [2] is sweet almond β-glucosidase. Nature of the experiment: initial velocity, stopped assay, glucose by hexokinase / G6PDH. The settings on record: pH 6.3, 0.01 M MES, 0.01 M NaCl, 4.6% v/v DMSO, 25°C, H2O. The method in brief: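 Chromatographically purified almond enzyme (65 kD), diluted from stock in 0.01 M MES/0.01 M NaCl pH 6.3, added to about 2 μg/mL to start the reaction at 25.0 °C. Thioglucoside substrate came from DMSO stock. Aliquots were withdrawn and glucose measured by coupled yeast hexokinase/L. mesenteroides G6PDH (10 mM ATP, 5 mM MgSO4, 1 mM NAD+, pH 7.5), reading NADH at 340 nm. Km came from non-linear Michaelis-Menten fit.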

The subject of experiment [3] is sweet almond β-glucosidase. Nature of the experiment: KM as Ki from inhibition of pNPG hydrolysis at […] nm. The conditions noted are these: pH 6.3, 0.01 M MES, 0.01 M NaCl, 4.6% v/v DMSO, 25°C; kcat calculated from kcat/KM and KM.
For experiment [4], the target named is sweet almond β-glucosidase. Put plainly: inhibition of pNPG hydrolysis, p-nitrophenolate at […] nm. The conditions noted are these: pNPG about 0.1 mM, pH 6.3, 25°C; not detectably hydrolysed.

The text below walks through data of paper PMC3755622 (Archives of biochemistry and biophysics, 2013).

In the case of `O=[N+]([O-])c1ccc(O[C@@H]2O[C@H](CO)[C@@H](O)[C@H](O)[C@H]2O)cc1` [pNPG, p-nitrophenyl β-D-glucopyranoside], the Michaelis-Menten constant (Km) in experiment [1] was 2500 µM.
On to `OC[C@H]1O[C@@H](Sc2nc3ccccc3[nH]2)[C@H](O)[C@@H](O)[C@@H]1O` [GlcSBiz, 2'-benzimidazolyl 1-thio-β-D-glucopyranoside], for which the Km in experiment [2] was 2500 µM.
In the case of `Cn1c(S[C@@H]2O[C@H](CO)[C@@H](O)[C@H](O)[C@H]2O)nc2ccccc21` [GlcS(N-Me)Biz, 1'-methylbenzimidazol-2'-yl 1-thio-β-D-glucopyranoside], in experiment [3], the Km is 47000 µM.
Still for that read-out and setting: as for `OC[C@H]1O[C@@H](Sc2nc3ccccc3o2)[C@H](O)[C@@H](O)[C@@H]1O` [GlcSBox, 2-benzoxazolyl 1-thio β-D-glucopyranoside], the figure is 2700 µM.
As to `OC[C@H]1O[C@@H](SC2=NCCS2)[C@H](O)[C@@H](O)[C@@H]1O` [GlcSTaz, 2-thiazolinyl1-thio-β-D-glucopyranoside], the inhibition constant Ki in experiment [4] came to 8.7 mM. In other words, the millimolar range.

What is called Km is the concentration of substrate that gives half-maximal velocity. By Ki is commonly meant the equilibrium dissociation constant of an inhibitor or competing ligand from its target. Lower therefore signals a stronger hold on the target.
